Laboratory results from ChEMBL document CHEMBL3045113, “Inhibition of plant-pathogenic bacteria by short synthetic cecropin A-melittin hybrid peptides” (Appl Environ Microbiol, 2006).
pEC50: −log10 of the molar value. Values after ≈ are worked out from the molar mass of the structure shown. Active and inactive are the calls of the source. No cut-off for these calls is given here. *1 amine or outer side, *2 acyl side, *3 side chain or, on linkers, in order; H or OH if unused. Where a SMILES comes first, the peptide text is derived from it. [ ]: non-standard residue; d: D form. The star is where a group is joined. X1 = O=C([C@H](Cc1c[nH]c2ccccc12)N(Cc1ccccc1)[*:1])[*:2]; Palmitoyl = CCCCCCCCCCCCCCCC(=O)*; Tos = Cc1ccc(S(=O)(=O)*)cc1; Bz = O=C(c1ccccc1)*

What was measured:
[1] = tested on: Erwinia amylovora; assay: Antibacterial activity against Erwinia amylovora PMV6076 assessed as growth inhibition after 48 hr; type: functional; details: PMV6076, 48 h, read-out: ED50 (the source's name)
Procedure, shortened: (§1)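 Growth was read as OD600 every hour for 48 h at 25°C in tryptic soy broth across a peptide dilution series, in duplicate, repeated twice. Growth is the area under the curve, and inhibition is given as % of the water control. ED50 comes from a probit-dose model fitted by nonlinear least squares.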

[2] = tested on: Xanthomonas vesicatoria; assay: Antibacterial activity against Xanthomonas vesicatoria 2133-2 after 48 hr by broth dilution method; type: functional; details: 2133-2, 48 h
Procedure, shortened: (§2)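 Broth microdilution in tryptic soy broth with bacteria from a 10⁸ CFU/ml suspension. Final peptide levels were 750 down to 25 μM, or 250 to 3.12 μM for cecropin A. Plates were held at 25°C with OD600 read hourly for 48 h, in duplicate wells, and the run was repeated twice. MIC is the lowest concentration with no growth at 48 h.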

[3] = Hemolytic activity against Homo sapiens (human) RBC assessed as hemoglobin release after 1 hr; type: ADME, cell-based, Erythrocyte; details: red blood cells, read-out: HD50
Procedure, shortened: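 Fresh EDTA-anticoagulated human blood was washed in Tris buffer (10 mM Tris, 150 mM NaCl, pH 7.2) and used as a 5% suspension. Equal volumes of cells and peptide at 800 to 12.5 μM were shaken for 1 h at 37°C, then centrifuged. Supernatant A540 was taken relative to buffer and a melittin full-lysis control. HD50 was derived by probit fit.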

[4] = tested on: Pseudomonas syringae pv. syringae; assay: Antibacterial activity against Pseudomonas syringae pv. syringae EPS94 assessed as growth inhibition after 48 hr; type: functional; details: EPS94, 48 h, read-out: ED50 (the source's name); procedure, shortened: as §1
[5] = tested on: Xanthomonas vesicatoria; assay: Antibacterial activity against Xanthomonas vesicatoria 2133-2 assessed as growth inhibition after 48 hr; type: functional; details: 2133-2, 48 h, read-out: ED50 (the source's name); procedure, shortened: as §1
[6] = tested on: Erwinia amylovora; assay: Antibacterial activity against Erwinia amylovora PMV6076 after 48 hr by broth dilution method; type: functional; details: PMV6076, 48 h; procedure, shortened: as §2
[7] = tested on: Pseudomonas syringae pv. syringae; assay: Antibacterial activity against Pseudomonas syringae pv. syringae EPS94 after 48 hr by broth dilution method; type: functional; details: EPS94, 48 h; procedure, shortened: as §2
[8] = tested on: Xanthomonas vesicatoria; assay: Antibacterial activity against Xanthomonas vesicatoria 2133-2 at 25 to 750 uM after 48 hr by broth dilution method; type: functional, organism-based; procedure, shortened: as §2
[9] = tested on: Erwinia amylovora; assay: Antibacterial activity against Erwinia amylovora PMV6076 at 25 to 750 uM after 48 hr by broth dilution method; type: functional, organism-based; procedure, shortened: as §2
[10] = tested on: Pseudomonas syringae pv. syringae; assay: Antibacterial activity against Pseudomonas syringae pv. syringae EPS94 at 25 to 750 uM after 48 hr by broth dilution method; type: functional, organism-based; procedure, shortened: as §2
[11] = Stability of the compound in tris buffer at pH 7.6 at 50 ug/ml after 45 min by HPLC method in presence of proteinase K; details: pH 7.6, 0.75 h
[12] = tested on: Erwinia amylovora; assay: Bactericidal activity against Erwinia amylovora PMV6076 assessed as decrease in survival at 5 uM after 48 hr; type: functional, organism-based
Procedure, shortened: (§3)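 LB broth cultures at 4 × 10⁶ CFU/ml were exposed to 5 μM peptide. Samples taken every 30 min over 3 h were diluted 10-fold and plated on LB agar. Colonies were counted after 48 h at 25°C, and survival is expressed as % of the starting count.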

[13] = tested on: Xanthomonas vesicatoria; assay: Bactericidal activity against Xanthomonas vesicatoria 2133-2 assessed as decrease in survival at 5 uM after 48 hr; type: functional, organism-based; procedure, shortened: as §3
[14] = tested on: Pseudomonas syringae pv. syringae; assay: Bactericidal activity against Pseudomonas syringae pv. syringae EPS94 assessed as decrease in survival at 5 uM after 48 hr; type: functional, organism-based; procedure, shortened: as §3
[15] = tested on: Xanthomonas vesicatoria; assay: Bactericidal activity against Xanthomonas vesicatoria 2133-2 assessed as decrease in survival at 5 uM after 90 min; type: functional, organism-based; procedure, shortened: as §3

## CC[C@H](C)[C@H](NC(=O)[C@H](CCCCN)NC(=O)[C@H](CCCCN)NC(=O)[C@H](Cc1ccccc1)NC(=O)[C@H](CC(C)C)NC(=O)[C@H](CCCCN)NC(=O)[C@@H](N)Cc1c[nH]c2ccccc12)C(=O)N[C@@H](CC(C)C)C(=O)N[C@@H](CCCCN)C(=O)N[C@@H](Cc1ccc(O)cc1)C(=O)N[C@@H](CC(C)C)C(N)=O
[1]
  pEC50: 5.49
[2]
  MIC: 2 µM (≈ 2.96 µg/mL)
[3]
  HC50 at 1 h: 42 µM
[4]
  pEC50: 5.57
[5]
  pEC50: 5.64
[6]
  MIC: 2 µM (≈ 2.96 µg/mL)
[7]
  MIC: 2 µM (≈ 2.96 µg/mL)

## CC[C@H](C)[C@H](NC(=O)[C@H](CCCCN)NC(=O)[C@H](CCCCN)NC(=O)[C@H](Cc1ccccc1)NC(=O)[C@H](CC(C)C)NC(=O)[C@H](CCCCN)NC(=O)[C@@H](N)CCCCN)C(=O)N[C@@H](CC(C)C)C(=O)N[C@@H](CCCCN)C(=O)N[C@@H](CCCCN)C(=O)N[C@@H](CC(C)C)C(N)=O
[8]
  Activity: inactive
[9]
  Activity: inactive
[10]
  Activity: inactive

## CC[C@H](C)[C@H](NC(=O)[C@H](CCCCN)NC(=O)[C@H](CCCCN)NC(=O)[C@H](Cc1ccccc1)NC(=O)[C@H](CC(C)C)NC(=O)[C@H](CCCCN)NC(=O)[C@H](Cc1c[nH]c2ccccc12)NC(=O)c1ccccc1)C(=O)N[C@@H](CC(C)C)C(=O)N[C@@H](CCCCN)C(=O)N[C@H](C(=O)N[C@@H](CC(C)C)C(N)=O)C(C)C (Bz-WKLFKKILKVL-NH2)
[1]
  pEC50: 4.82
[2]
  MIC: < 2 µM
[11]
  Stability: Unstable
[3]
  HC50 at 1 h: 11 µM
[4]
  pEC50: 5.02
[6]
  MIC: 15 µM (≈ 22.8 µg/mL)
[7]
  MIC: 15 µM (≈ 22.8 µg/mL)

## CC[C@H](C)[C@H](NC(=O)[C@H](CCCCN)NC(=O)[C@H](CCCCN)NC(=O)[C@H](Cc1ccccc1)NC(=O)[C@H](CC(C)C)NC(=O)[C@H](CCCCN)NC(=O)[C@H](Cc1c[nH]c2ccccc12)NCc1ccccc1)C(=O)N[C@@H](CC(C)C)C(=O)N[C@@H](CCCCN)C(=O)N[C@H](C(=O)N[C@@H](CC(C)C)C(N)=O)C(C)C (H-[X1]KLFKKILKVL-NH2)
[12]
  Activity: inactive
[1]
  pEC50: 5.30
[2]
  MIC: 2 µM (≈ 3.01 µg/mL)
[13]
  Activity: Active
[3]
  HC50 at 1 h: 30 µM
[14]
  Activity: Active
[4]
  pEC50: 5.42
[5]
  pEC50: 5.60
[6]
  MIC: 7 µM (≈ 10.5 µg/mL)
[7]
  MIC: 5 µM (≈ 7.53 µg/mL)

## CCCCCCCCCCCCCCCC(=O)N[C@@H](Cc1c[nH]c2ccccc12)C(=O)N[C@@H](CCCCN)C(=O)N[C@@H](CC(C)C)C(=O)N[C@@H](Cc1ccccc1)C(=O)N[C@@H](CCCCN)C(=O)N[C@@H](CCCCN)C(=O)N[C@H](C(=O)N[C@@H](CC(C)C)C(=O)N[C@@H](CCCCN)C(=O)N[C@H](C(=O)N[C@@H](CC(C)C)C(N)=O)C(C)C)[C@@H](C)CC (Palmitoyl-WKLFKKILKVL-NH2)
[1]
  pEC50: 4.22
[2]
  MIC: 25 µM (≈ 41.3 µg/mL)
[3]
  HC50 at 1 h: 6 µM
[4]
  pEC50: 4.25
[5]
  pEC50: 4.83
[6]
  MIC: 50 µM (≈ 82.7 µg/mL)
[7]
  MIC: 50 µM (≈ 82.7 µg/mL)

## CC[C@H](C)[C@H](NC(=O)[C@H](CCCCN)NC(=O)[C@H](CCCCN)NC(=O)[C@H](Cc1ccccc1)NC(=O)[C@H](CC(C)C)NC(=O)[C@H](CCCCN)NC(=O)[C@H](Cc1c[nH]c2ccccc12)NS(=O)(=O)c1ccc(C)cc1)C(=O)N[C@@H](CC(C)C)C(=O)N[C@@H](CCCCN)C(=O)N[C@H](C(=O)N[C@@H](CC(C)C)C(N)=O)C(C)C (Tos-WKLFKKILKVL-NH2)
[1]
  pEC50: 4.95
[2]
  MIC: < 2 µM
[3]
  HC50 at 1 h: 10 µM
[4]
  pEC50: 5.16
[6]
  MIC: 12 µM (≈ 18.8 µg/mL)
[7]
  MIC: 12 µM (≈ 18.8 µg/mL)

## CC[C@H](C)[C@H](NC(=O)[C@H](CCCCN)NC(=O)[C@H](CCCCN)NC(=O)[C@H](Cc1ccccc1)NC(=O)[C@H](CC(C)C)NC(=O)[C@H](CCCCN)NC(=O)[C@@H](N)CCCCN)C(=O)N[C@@H](CC(C)C)C(=O)N[C@@H](CCCCN)C(=O)N[C@@H](Cc1ccccc1)C(=O)N[C@@H](CC(C)C)C(N)=O [KKLFKKILKFL-NH2]
[12]
  Activity: Active
[1]
  pEC50: 5.60
[2]
  MIC: 2 µM (≈ 2.81 µg/mL)
[11]
  Stability: Stable
[3]
  HC50 at 1 h: 203 µM
[14]
  Activity: Active
[15]
  Activity: Active
[4]
  pEC50: 5.68
[5]
  pEC50: 5.72
[6]
  MIC: 2 µM (≈ 2.81 µg/mL)
[7]
  MIC: 2 µM (≈ 2.81 µg/mL)

## CC[C@H](C)[C@H](NC(=O)[C@H](CCCCN)NC(=O)[C@H](CCCCN)NC(=O)[C@H](Cc1ccccc1)NC(=O)[C@H](CC(C)C)NC(=O)[C@H](CCCCN)NC(=O)[C@@H](N)CCCCN)C(=O)N[C@@H](CC(C)C)C(=O)N[C@@H](CCCCN)C(=O)N[C@H](C(=O)N[C@@H](CC(C)C)C(N)=O)C(C)C [KKLFKKILKVL-NH2]
[12]
  Activity: Active
[1]
  pEC50: 5.37
[2]
  MIC: 12 µM (≈ 16.3 µg/mL)
[11]
  Stability: Unstable
[13]
  Activity: Active
[3]
  HC50 at 1 h: 334 µM
[14]
  Activity: Active
[4]
  pEC50: 5.80
[5]
  pEC50: 5.14
[6]
  MIC: 5 µM (≈ 6.78 µg/mL)
[7]
  MIC: 2 µM (≈ 2.71 µg/mL)

## Ac-WKLFKKILKVL-NH2
[1]
  pEC50: 5.05
[2]
  MIC: 2 µM
[11]
  Stability: Unstable
[3]
  HC50 at 1 h: 17 µM
[4]
  pEC50: 5.37
[5]
  pEC50: 5.70
[6]
  MIC: 10 µM
[7]
  MIC: 7 µM

## H-FKLFKKILKVL-NH2
[8]
  Activity: inactive
[9]
  Activity: inactive
[10]
  Activity: inactive

## H-LKLFKKILKVL-NH2
[12]
  Activity: Active
[1]
  pEC50: 5.37
[2]
  MIC: 10 µM
[11]
  Stability: Unstable
[13]
  Activity: Active
[3]
  HC50 at 1 h: 190 µM
[14]
  Activity: Active
[4]
  pEC50: 5.49
[5]
  pEC50: 5.39
[6]
  MIC: 5 µM
[7]
  MIC: 5 µM

## H-WKLFKKILKFL-NH2
[1]
  pEC50: 5.89
[2]
  MIC: < 2 µM
[3]
  HC50 at 1 h: 32 µM
[4]
  pEC50: 5.72
[6]
  MIC: 5 µM
[7]
  MIC: 5 µM

## H-WKLFKKILKKL-NH2
[8]
  Activity: inactive
[9]
  Activity: inactive
[10]
  Activity: inactive

## H-WKLFKKILKVL-NH2
[12]
  Activity: Active
[1]
  pEC50: 5.26
[2]
  MIC: 7 µM
[11]
  Stability: Unstable
[13]
  Activity: Active
[3]
  HC50 at 1 h: 104 µM
[14]
  Activity: Active
[4]
  pEC50: 5.26
[5]
  pEC50: 5.44
[6]
  MIC: 7 µM
[7]
  MIC: 7 µM

## H-WKLFKKILKWL-NH2
[1]
  pEC50: 5.52
[2]
  MIC: < 2 µM
[3]
  HC50 at 1 h: 26 µM
[4]
  pEC50: 5.60
[6]
  MIC: 5 µM
[7]
  MIC: 5 µM

## H-YKLFKKILKVL-NH2
[8]
  Activity: inactive
[9]
  Activity: inactive
[10]
  Activity: inactive
